Experimental data as given in ChEMBL document CHEMBL1765049, “Inhibitory properties of 2-substituent-1H-benzimidazole-4-carboxamide derivatives against enteroviruses” (Bioorg Med Chem, 2011).

System: Enterovirus A71
Experiment: Antiviral activity against Human enterovirus 71 infected in african green monkey Vero cells assessed as inhibition of viral growth after 48 hrs by Reed-Muench method
Format: functional, organism-based
Conditions: Enterovirus A; call rule not given here
Procedure, shortened: (§1)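 Vero cells were seeded and after 24 h exposed to virus for 2 h. Compounds were then added after being dissolved in DMSO and diluted in culture medium. Cell-control and virus-control wells were run alongside. Cytopathic effect was scored once the virus wells exceeded grade 4. The 50% inhibitory concentration of virus growth was calculated by the Reed–Muench method.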

SMILES	IC50
O=C(N[C@H](CO)[C@H](O)c1ccc([N+](=O)[O-])cc1)c1cccc2[nH]c(-c3ccccn3)nc12	4.06 µM

System: Vero
Experiment: (§2) Cytotoxicity against african green monkey Vero cells
Format: cell-based
Conditions: chlorocebus sabaeus, vero
Procedure, shortened: (§3)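 TC50 is the compound concentration killing 50% of Vero cells (inhibiting cell growth by 50%). Compounds were dissolved in DMSO and diluted in medium, then added to seeded Vero cells. Cell wells were examined when cytopathic effect in virus-infected control wells exceeded grade 4.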

SMILES	TC50
COc1ccc(-c2nc3c(C(=O)Nc4ncc[nH]4)cccc3[nH]2)cc1OC	Not Active

System: not listed separately
Experiment: as §2
Format: cell-based
Conditions: chlorocebus sabaeus, Vero cells; read-out: TC50 (the source's name)
Procedure, shortened: as §3

SMILES	CC50
O=C(NCCO)c1cccc2[nH]c(-c3cccnc3)nc12	682 µM
O=C(N[C@H](CO)[C@H](O)c1ccc([N+](=O)[O-])cc1)c1cccc2[nH]c(-c3ccc([N+](=O)[O-])o3)nc12	68.7 µM
O=C(Nc1ccccc1F)c1cccc2[nH]c(-c3ccncc3)nc12	111 µM
O=C(Nc1ccccc1F)c1cccc2[nH]c(-c3cccnc3)nc12	54.7 µM
COc1ccc(-c2nc3c(C(=O)Nc4nc5ccccc5[nH]4)cccc3[nH]2)c(OC)c1OC	29 µM
CCC(CC)NC(=O)c1cccc2[nH]c(-c3ccc(OC)c(OC)c3)nc12	2.23 µM
O=C(NCCO)c1cccc2[nH]c(-c3ccccn3)nc12	568 µM
NC(=O)c1cccc2[nH]c(-c3ccccn3)nc12	224 µM
NC(=O)c1cccc2[nH]c(-c3cccnc3)nc12	77.7 µM
O=C(Nc1ccccc1F)c1cccc2[nH]c(-c3ccccn3)nc12	54.7 µM
O=C(NCCO)c1cccc2[nH]c(-c3ccncc3)nc12	498 µM
COc1ccc(-c2nc3c(C(=O)NCCCO)cccc3[nH]2)c(OC)c1OC	40 µM
O=C(N[C@H](CO)[C@H](O)c1ccc([N+](=O)[O-])cc1)c1cccc2[nH]c(-c3cccnc3)nc12	148 µM
O=C(Nc1ccccc1)c1cccc2[nH]c(-c3cccnc3)nc12	34.2 µM
O=C(Nc1ccccc1F)c1cccc2[nH]c(-c3ccc([N+](=O)[O-])o3)nc12	75.9 µM
O=C(Nc1ccccc1)c1cccc2[nH]c(-c3ccncc3)nc12	49.8 µM
CCC(CC)NC(=O)c1cccc2[nH]c(-c3ccc(OC)c(OC)c3OC)nc12	32.3 µM
COc1ccc(-c2nc3c(C(=O)Nc4nc5ccccc5[nH]4)cccc3[nH]2)cc1OC	51.8 µM
O=C(N[C@H](CO)[C@H](O)c1ccc([N+](=O)[O-])cc1)c1cccc2[nH]c(-c3ccccn3)nc12	1330 µM

System: Enterovirus A71
Experiment: Antiviral activity against Human enterovirus 71 infected in african green monkey Vero cells assessed as inhibition of viral growth after 24 hrs by Reed-Muench method
Format: functional, organism-based
Conditions: Enterovirus A
Procedure, shortened: as §1

SMILES	IC50
COc1ccc(-c2nc3c(C(=O)Nc4nc5ccccc5[nH]4)cccc3[nH]2)c(OC)c1OC	16.7 µM
CCC(CC)NC(=O)c1cccc2[nH]c(-c3ccc(OC)c(OC)c3)nc12	0.736 µM
COc1ccc(-c2nc3c(C(=O)NCCCO)cccc3[nH]2)c(OC)c1OC	14.9 µM
CCC(CC)NC(=O)c1cccc2[nH]c(-c3ccc(OC)c(OC)c3OC)nc12	18.7 µM

System: Coxsackievirus B3
Experiment: Antiviral activity against Coxsackievirus B3 infected in african green monkey Vero cells assessed as inhibition of viral growth after 24 hrs by Reed-Muench method
Format: functional, organism-based
Conditions: Enterovirus B
Procedure, shortened: as §1

SMILES	IC50
O=C(NCCO)c1cccc2[nH]c(-c3cccnc3)nc12	90.7 µM
O=C(N[C@H](CO)[C@H](O)c1ccc([N+](=O)[O-])cc1)c1cccc2[nH]c(-c3ccc([N+](=O)[O-])o3)nc12	22.9 µM
O=C(Nc1ccccc1F)c1cccc2[nH]c(-c3ccncc3)nc12	37.2 µM
O=C(Nc1ccccc1F)c1cccc2[nH]c(-c3cccnc3)nc12	9.73 µM
COc1ccc(-c2nc3c(C(=O)Nc4nc5ccccc5[nH]4)cccc3[nH]2)c(OC)c1OC	16.9 µM
CCC(CC)NC(=O)c1cccc2[nH]c(-c3ccc(OC)c(OC)c3)nc12	0.7 µM
O=C(NCCO)c1cccc2[nH]c(-c3ccccn3)nc12	131 µM
NC(=O)c1cccc2[nH]c(-c3ccccn3)nc12	30.6 µM
NC(=O)c1cccc2[nH]c(-c3cccnc3)nc12	26 µM
O=C(Nc1ccccc1F)c1cccc2[nH]c(-c3ccccn3)nc12	1.63 µM
COc1ccc(-c2nc3c(C(=O)NCCCO)cccc3[nH]2)c(OC)c1OC	19.5 µM
O=C(N[C@H](CO)[C@H](O)c1ccc([N+](=O)[O-])cc1)c1cccc2[nH]c(-c3cccnc3)nc12	28.6 µM
O=C(Nc1ccccc1)c1cccc2[nH]c(-c3cccnc3)nc12	3.72 µM
O=C(Nc1ccccc1F)c1cccc2[nH]c(-c3ccc([N+](=O)[O-])o3)nc12	25.3 µM
O=C(Nc1ccccc1)c1cccc2[nH]c(-c3ccncc3)nc12	12.3 µM
CCC(CC)NC(=O)c1cccc2[nH]c(-c3ccc(OC)c(OC)c3OC)nc12	18.7 µM
O=C(N[C@H](CO)[C@H](O)c1ccc([N+](=O)[O-])cc1)c1cccc2[nH]c(-c3ccccn3)nc12	4.06 µM

System: not listed separately
Experiment: Selectivity index, ratio of TC50 for african green monkey Vero cells to IC50 for Coxsackievirus B3
Format: toxicity, cell-based
Conditions: read-out: Selectivity Index
Procedure, shortened: (§4)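 Selectivity index is calculated as TC50 in Vero cells divided by the antiviral IC50 against the named enterovirus. Both values come from the same Vero cytopathic-effect assay, with compounds dissolved in DMSO and diluted in medium.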

SMILES	selectivity ratio
O=C(NCCO)c1cccc2[nH]c(-c3cccnc3)nc12	7.5
O=C(N[C@H](CO)[C@H](O)c1ccc([N+](=O)[O-])cc1)c1cccc2[nH]c(-c3ccc([N+](=O)[O-])o3)nc12	3
O=C(Nc1ccccc1F)c1cccc2[nH]c(-c3ccncc3)nc12	3
O=C(Nc1ccccc1F)c1cccc2[nH]c(-c3cccnc3)nc12	3.2
COc1ccc(-c2nc3c(C(=O)Nc4nc5ccccc5[nH]4)cccc3[nH]2)c(OC)c1OC	1.7
CCC(CC)NC(=O)c1cccc2[nH]c(-c3ccc(OC)c(OC)c3)nc12	3
O=C(NCCO)c1cccc2[nH]c(-c3ccccn3)nc12	4.3
NC(=O)c1cccc2[nH]c(-c3ccccn3)nc12	7.3
NC(=O)c1cccc2[nH]c(-c3cccnc3)nc12	3
O=C(Nc1ccccc1F)c1cccc2[nH]c(-c3ccccn3)nc12	28.4
COc1ccc(-c2nc3c(C(=O)NCCCO)cccc3[nH]2)c(OC)c1OC	2.1
O=C(N[C@H](CO)[C@H](O)c1ccc([N+](=O)[O-])cc1)c1cccc2[nH]c(-c3cccnc3)nc12	5.2
O=C(Nc1ccccc1)c1cccc2[nH]c(-c3cccnc3)nc12	9.2
O=C(Nc1ccccc1F)c1cccc2[nH]c(-c3ccc([N+](=O)[O-])o3)nc12	3
O=C(Nc1ccccc1)c1cccc2[nH]c(-c3ccncc3)nc12	4
CCC(CC)NC(=O)c1cccc2[nH]c(-c3ccc(OC)c(OC)c3OC)nc12	1.7
O=C(N[C@H](CO)[C@H](O)c1ccc([N+](=O)[O-])cc1)c1cccc2[nH]c(-c3ccccn3)nc12	328

System: not listed separately
Experiment: Selectivity index, ratio of TC50 for african green monkey Vero cells to IC50 for Coxsackievirus B6
Format: toxicity, cell-based
Conditions: read-out: Selectivity Index
Procedure, shortened: as §4

SMILES	selectivity ratio
COc1ccc(-c2nc3c(C(=O)Nc4nc5ccccc5[nH]4)cccc3[nH]2)c(OC)c1OC	1.7
CCC(CC)NC(=O)c1cccc2[nH]c(-c3ccc(OC)c(OC)c3)nc12	3
COc1ccc(-c2nc3c(C(=O)NCCCO)cccc3[nH]2)c(OC)c1OC	2.7
CCC(CC)NC(=O)c1cccc2[nH]c(-c3ccc(OC)c(OC)c3OC)nc12	1.7

System: not listed separately
Experiment: Selectivity index, ratio of TC50 for african green monkey Vero cells to IC50 for Human enterovirus 71
Format: toxicity, cell-based
Conditions: read-out: Selectivity Index
Procedure, shortened: as §4

SMILES	selectivity ratio
COc1ccc(-c2nc3c(C(=O)Nc4nc5ccccc5[nH]4)cccc3[nH]2)c(OC)c1OC	1.7
CCC(CC)NC(=O)c1cccc2[nH]c(-c3ccc(OC)c(OC)c3)nc12	3
COc1ccc(-c2nc3c(C(=O)NCCCO)cccc3[nH]2)c(OC)c1OC	2.7
CCC(CC)NC(=O)c1cccc2[nH]c(-c3ccc(OC)c(OC)c3OC)nc12	1.73
O=C(N[C@H](CO)[C@H](O)c1ccc([N+](=O)[O-])cc1)c1cccc2[nH]c(-c3ccccn3)nc12	328

System: Coxsackievirus B6
Experiment: Antiviral activity against Coxsackievirus B6 infected in african green monkey Vero cells assessed as inhibition of viral growth after 24 hrs by Reed-Muench method
Format: functional, organism-based
Conditions: Enterovirus B
Procedure, shortened: as §1

SMILES	IC50
COc1ccc(-c2nc3c(C(=O)Nc4nc5ccccc5[nH]4)cccc3[nH]2)c(OC)c1OC	16.7 µM
CCC(CC)NC(=O)c1cccc2[nH]c(-c3ccc(OC)c(OC)c3)nc12	0.736 µM
COc1ccc(-c2nc3c(C(=O)NCCCO)cccc3[nH]2)c(OC)c1OC	19.2 µM
CCC(CC)NC(=O)c1cccc2[nH]c(-c3ccc(OC)c(OC)c3OC)nc12	18.7 µM

System: Coxsackievirus A16
Experiment: Antiviral activity against Coxsackievirus A16 infected in african green monkey Vero cells assessed as inhibition of viral growth after 24 hrs by Reed-Muench method
Format: functional, cell-based
Conditions: Enterovirus A, Vero, 24 h; read-out: IC50
Procedure, shortened: as §1

SMILES	IC50
COc1ccc(-c2nc3c(C(=O)Nc4nc5ccccc5[nH]4)cccc3[nH]2)c(OC)c1OC	16.7 µM
CCC(CC)NC(=O)c1cccc2[nH]c(-c3ccc(OC)c(OC)c3)nc12	0.736 µM
COc1ccc(-c2nc3c(C(=O)NCCCO)cccc3[nH]2)c(OC)c1OC	19.2 µM
CCC(CC)NC(=O)c1cccc2[nH]c(-c3ccc(OC)c(OC)c3OC)nc12	18.7 µM
COc1ccc(-c2nc3c(C(=O)Nc4nc5ccccc5[nH]4)cccc3[nH]2)cc1OC	9.98 µM

Same assay, conditions: vero

SMILES	IC50
COc1ccc(-c2nc3c(C(=O)Nc4ncc[nH]4)cccc3[nH]2)cc1OC	Not Active

System: not listed separately
Experiment: Selectivity index, ratio of TC50 for african green monkey Vero cells to IC50 for Coxsackievirus A16
Format: toxicity, cell-based
Conditions: read-out: Selectivity Index
Procedure, shortened: as §4

SMILES	selectivity ratio
COc1ccc(-c2nc3c(C(=O)Nc4nc5ccccc5[nH]4)cccc3[nH]2)c(OC)c1OC	1.7
CCC(CC)NC(=O)c1cccc2[nH]c(-c3ccc(OC)c(OC)c3)nc12	3
COc1ccc(-c2nc3c(C(=O)NCCCO)cccc3[nH]2)c(OC)c1OC	2.1
CCC(CC)NC(=O)c1cccc2[nH]c(-c3ccc(OC)c(OC)c3OC)nc12	1.7
COc1ccc(-c2nc3c(C(=O)Nc4nc5ccccc5[nH]4)cccc3[nH]2)cc1OC	5.2
